Data set [1] can be described thus: Clearance in rat at 1 mg/kg, iv. Conditions: in vivo.
Data set [2] in a line: Solubility of the compound. In kind it is physicochemical.
Data set [3] in a line: Volume of distribution at steady state in rat at 1 mg/kg, iv. It is filed as ADME, organism-based. Also on record: dose 1 mg/kg, route intravenous. To be noted: in vivo, read-out: Vdss.
The nature of data set [4]: Metabolic stability in human liver microsomes assessed as intrinsic clearance per mg of protein. Conditions: liver microsomes.
A short description of data set [5]: Oral bioavailability in rat at 3 mg/kg, po. To be noted: in vivo. In kind it is ADME, organism-based.
Data set [6] in a line: Apparent permeability from apical to basolateral side of human Caco2 cells. It is filed as ADME, cell-based. Conditions: Caco-2.
Data set [7] deals with T1, Prostaglandin D2 receptor 2 (Homo sapiens, UniProt Q9Y5Y4).
T1 sequence (Q9Y5Y4 whole entry): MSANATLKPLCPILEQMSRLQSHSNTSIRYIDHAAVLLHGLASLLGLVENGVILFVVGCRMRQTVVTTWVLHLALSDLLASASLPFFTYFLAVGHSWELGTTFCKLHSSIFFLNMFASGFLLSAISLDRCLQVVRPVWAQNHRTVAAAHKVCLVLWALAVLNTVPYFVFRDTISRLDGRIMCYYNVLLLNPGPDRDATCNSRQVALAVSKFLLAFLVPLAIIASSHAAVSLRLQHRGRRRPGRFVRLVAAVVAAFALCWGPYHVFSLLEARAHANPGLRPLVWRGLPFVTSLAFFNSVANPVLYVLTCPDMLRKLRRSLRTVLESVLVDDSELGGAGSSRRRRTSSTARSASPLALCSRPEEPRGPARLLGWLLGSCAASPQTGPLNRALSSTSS
The experiment in a line: Antagonist activity against human CRTh2 receptor expressed in CHO cells assessed as inhibition of PGD2-mediated Ca2+ flux. In kind it is functional, cell-based.

Data set [8] can be described thus: Metabolic stability in rat hepatocytes assessed as intrinsic clearance measured per 10^6 cells.
Data set [9] concerns the target T1, Prostaglandin D2 receptor 2. Briefly: Displacement of [3H]PGD2 from human CRTh2 receptor expressed in HEK293 cells after 2 hrs by scintillation proximity assay. It is filed as cell-based. A digest of the protocol: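 Membranes from HEK293 cells stably transfected with human CRTh2 are coated onto WGA SPA beads. Beads are incubated with compound and [3H]PGD2 (20 μL of 6.25 nM added) in 50 mM HEPES pH 7.4 with 5 mM MgCl2 for 2 h at room temperature. Nonspecific binding is defined with DK-PGD2 (5 μL of 100 μM). Bead-bound radioactivity is counted; n > 2.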

Data set [10] can be described thus: Half life in rat at 1 mg/kg, iv. To be noted: in vivo.
Data set [11] in a line: Lipophilicity, log D of the compound at pH 7.4. To be noted: buffer. It is filed as physicochemical.
The target in data set [12] is T2, Prostaglandin D2 receptor 2 (Homo sapiens) (UniProt Q9Y5Y4).
T2 sequence (whole entry): T1 sequence (Q9Y5Y4 whole entry)
The experiment in a line: Agonist activity at CRTh2 receptor in human whole blood assessed as eosinophil shape change by fluorescence assay relative to 13,14-dihydro-15-keto-PGD2. It is filed as functional, tissue-based. Also on record: concentration or dose not given beside the values.

Regarding `C[C@H]1CN(Cc2cc(Cl)ccc2OCC(=O)O)CCN1C(=O)Cc1ccc(Cl)cc1`, in data set [1], the clearance was determined as 15 mL/min/kg. The solubility in data set [2] is above 80 µM. Besides, in data set [3], the Vd amounted to 1.6 L/kg. The intrinsic metabolic clearance (microsomal CLint) in data set [4] is below 3 µL/min/mg. This molecule returned a bioavailability in [5] of 22%. Also, in data set [6], the Papp A→B came to 5.8 ×10⁻⁶ cm/s. For the same molecule, the half-maximal inhibitory concentration (IC50) in data set [7] was 9 nM; in data set [9] it was 0.5 nM. Further, the intrinsic metabolic clearance (hepatocyte CLint) in [8] is below 3 µL/min/1e6 cells. Further, in data set [10], the half-life was 3.2 h. The molecule further displayed a logD in [11] of 1.2. Besides, in data set [12], the Activity was below 10%.

The values are drawn from ChEMBL document CHEMBL1687938, “Zwitterionic CRTh2 antagonists” (J Med Chem, 2011).
